PglD inh = C. jejuni PglD acetyltransferase inhibitors, primary screen, biochemical, DTNB colorimetric, single point | UDP-N-acetylbacillosamine N-acetyltransferase PglD (Campylobacter jejuni) | purified PglD enzyme, DTNB colorimetric CoA detection | actives 0.098% (n = 360,000) | inhibition, % at 12.5 µM | AID 602405, 2012; in the data active means inhibition above about 16%, passing the limit was not always enough; inconclusive means no clear call, values can overlap the other calls
PvdQ inh = P. aeruginosa PvdQ acylase inhibitors, primary screen, biochemical, fluorescence, plate reader and imaging, single point; purified PvdQ acylase; AID 488965, 2010; actives 0.063% (n = 340,000); inhibition, % at 10 µM; in the data active means inhibition above about 30%, passing the limit was not always enough; inconclusive means no clear call, values can overlap the other calls
IMP-1 inhibitor = IMP-1 metallo-beta-lactamase inhibitors, primary screen, biochemical, epi-absorbance readout, Pseudomonas aeruginosa enzyme; metallo-beta-lactamase IMP-1 (Pseudomonas aeruginosa); purified IMP-1, nitrocefin hydrolysis, epi-absorbance fluorescence; inhibition, % at 5.6 µM; actives 0.45% (n = 290,000);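 active means inhibition above the mean plus 3 SD of all compounds in the same screening run, cut at about 4.5% in these data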
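Test system: recombinant IMP-1 enzyme, purified / Medium: HEPES buffer pH 7.1 with ZnSO4 and Brij 35 / Doses: single dose, 5.6 µM / Times: 25 °C, 15 min preincubation, 25 min reaction / Detection: Epi-absorbance via hydrolysed-nitrocefin quenching of white-plate fluorescence, 480/530 nm, EDTA stop / Evaluation: percent inhibition from optical density relative to buffer-blank wells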
ERp5 inh = inhibitors of ERp5-driven insulin aggregation, primary screen, biochemical, turbidity, absorbance 650 nm, single point; Protein disulfide-isomerase A6 (Homo sapiens), Q15084; 90 min; inhibition, % at 9.99 µM; actives 0.05% (n = 350,000);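 active means mean replicate inhibition above about 25%, with every replicate also reaching it, limit read from the data, passing the limit was not always enough; inconclusive means only one of those two criteria met; inactive means neither criterion met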
Target sequence (Q15084 whole entry, looked up): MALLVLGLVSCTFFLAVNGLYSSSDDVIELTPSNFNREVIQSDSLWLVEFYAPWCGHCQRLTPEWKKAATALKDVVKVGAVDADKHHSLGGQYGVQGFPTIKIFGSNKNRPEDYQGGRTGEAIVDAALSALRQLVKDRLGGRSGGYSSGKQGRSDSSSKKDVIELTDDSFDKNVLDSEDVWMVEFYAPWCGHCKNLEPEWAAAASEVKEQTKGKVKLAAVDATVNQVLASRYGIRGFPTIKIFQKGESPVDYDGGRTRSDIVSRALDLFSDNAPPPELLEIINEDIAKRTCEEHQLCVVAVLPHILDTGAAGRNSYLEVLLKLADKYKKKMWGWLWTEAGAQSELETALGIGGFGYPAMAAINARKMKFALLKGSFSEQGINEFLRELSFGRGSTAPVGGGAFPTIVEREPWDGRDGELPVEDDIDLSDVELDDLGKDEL
VIM-2 inhibitor = VIM-2 metallo-beta-lactamase inhibitors, primary screen, biochemical, epi-absorbance readout, Pseudomonas aeruginosa enzyme | purified VIM-2, nitrocefin hydrolysis, epi-absorbance fluorescence | inhibition, % at 5.6 µM | actives 0.89% (n = 290,000);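 active means inhibition above the mean of all tested compounds plus 3 SD, cutoff set per screening run, cut at about 7.5% in these data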;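 further: red hydrolysis product quenches plate fluorescence so inhibitors raise well fluorescence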
PDI inh = inhibitors of human PDI, primary screen, biochemical, turbidity, single point, plate reader; PDI insulin aggregation turbidity, A650, 90 min; inhibition, % at 10 µM; Protein disulfide-isomerase (Homo sapiens), P07237; actives 0.052% (n = 350,000); AID 588391, 2011;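 active means mean inhibition across replicates of 30% or more, whatever share of single replicates reach that level; inconclusive means mean inhibition below 30% while every single replicate reaches 30%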
Numbers stand for hits; . = inactive; ? = inconclusive; / = no result given. Most compounds without a hit are left out; they make up all but 1% or so of the library.

SMILES	PglD inh	PvdQ inh	IMP-1 inhibitor	ERp5 inh	VIM-2 inhibitor	PDI inh
O=C(C[C@H]1CC[C@@H]2[C@H](COC[C@H](O)CN2C(=O)Cc2ccccc2)O1)NC1CCC1	.	/	/	.	/	/
Cc1c(CC(=O)O)c(=O)oc2cc3occ(-c4ccccc4)c3cc12	.	.	.	.	.	.
CCCCC(=O)Nc1nc(C)c(-c2csc(Nc3cc(Cl)ccc3OC)n2)s1	.	.	7.6	.	.	.
O=C(OCC(=O)N1CCCc2ccccc21)c1cnc(Cl)c(Cl)c1	/	.	.	.	.	.
Cc1nnc2c3ccccc3c(Cl)nn12	/	.	.	?	.	.
COc1cccc(/C=N/NC(=S)Nc2cccc(S(=O)(=O)N(C)C)c2)c1	.	.	.	.	.	.
COc1ccc(Cl)cc1Nc1nc(-c2sc(NC(=O)C(C)(C)C)nc2C)cs1	.	.	18	.	.	.
Cc1nc2c(sc(=S)n2Cc2ccco2)c(=O)n1CC(=O)Nc1ccccc1F	.	.	6.0	.	.	.
COCCNC(=O)C[C@H]1CC[C@@H]2[C@H](COc3ccc(NC(=O)C4CCCC4)cc3C(=O)N2C)O1	.	/	/	.	/	/
CCOC(=O)c1cc(-c2cccc([N+](=O)[O-])c2)on1	.	62	.	.	.	.
Cc1nnc2c3ccccc3c(-c3ccc(O)cc3)nn12	/	.	.	/	10	.
Cc1ccccc1N1CC2=C(C1=O)C(c1ccccc1)NC(=O)N2C (stereo unspecified)	.	.	.	.	.	.
C[C@@H]1CN([C@@H](C)CO)C(=O)Cc2cc(NS(=O)(=O)c3ccc(F)cc3)ccc2O[C@H]1CN(C)S(C)(=O)=O	.	/	/	.	/	/
Cc1ccccc1S(=O)(=O)N1CC[C@@H]2[C@@H](CO)N(C)c3ccc(-c4ccc(F)cc4)cc3[C@@H]21	.	/	/	/	/	/
COc1cccc(-c2nc(-c3ccc4c(c3)-c3ccccc3S4(=O)=O)c(-c3ccccc3)[nH]2)c1OC	.	.	4.8	/	.	.
CCCCCCC(=O)Nc1nc(C)c(-c2csc(Nc3cc(Cl)ccc3C)n2)s1	.	.	19	.	.	.
COC(=O)c1sccc1NC(=O)C1C2C=CC(O2)C1C(=O)O (stereo unspecified)	.	.	.	/	.	.
COc1ccc2ccccc2c1C(=O)/C=C\c1ccoc1	/	.	6.6	/	.	.
N#CCN(N=Nc1ccccc1)c1ccccc1	.	75	.	.	.	.
O=C1C(Cl)=C(N2CCC(C(=O)O)CC2)C(=O)c2ccccc21	/	.	.	/	.	.
CCCCn1c(=NC(C)=O)c(C#N)cc2c(=O)n3cccc(C)c3nc21	.	.	/	.	/	.
CC(=O)NNC(=O)CN1C(=O)/C(=C/c2ccccc2)SC1=S	/	.	9.6	.	.	.
CNc1nc(OC)nc(N(C#N)CN2C(=O)c3ccccc3S2(=O)=O)n1	/	.	9.4	.	.	.
C[C@H](CO)N1C[C@H](C)[C@@H](CN(C)S(C)(=O)=O)OCCCC[C@H](C)Oc2ccc(NC(=O)Nc3ccccc3)cc2C1=O	.	/	/	.	/	/
OC[C@@H]1Nc2ccc(C#Cc3ccccc3)cc2[C@H]2[C@@H]1CCN2Cc1nccs1	.	/	/	/	/	/
SMILES	PglD inh	PvdQ inh	IMP-1 inhibitor	ERp5 inh	VIM-2 inhibitor	PDI inh
CN(C)/C=C1\SC(=S)N(N2C(=O)C3C4C=CC(C4)C3C2=O)C1=O (stereo unspecified)	/	.	.	.	12	.
COc1cc(Nc2cc(C)nc3ncnn23)cc(OC)c1	.	.	.	.	.	/
O=C(Nc1ccncc1)C1CC(=O)N(c2ccccc2)C1 (stereo unspecified)	.	.	/	28	/	.
NC(=O)C1CCN(C2=C(NS(=O)(=O)c3ccc(Br)cc3)C(=O)c3ccccc3C2=O)CC1	.	.	.	.	.	.
Cn1cc(C2=C(c3ccc(Cl)cc3Cl)C(=O)NC2=O)c2ccccc21	.	.	4.9	.	.	.
CCNC(=O)C[C@H]1CC[C@H]2[C@H](COc3ccc(NC(=O)c4ccc(F)c(F)c4)cc3C(=O)N2C)O1	.	/	/	.	/	/
c1cncc(CNc2ncnc3sc4c(c23)CCC4)c1	/	.	.	.	.	.
Cc1oc2c(cc(NS(=O)(=O)c3ccc(C(C)C)cc3)c3ccccc32)c1C(=O)O	.	.	8.9	.	.	.
CCOC(=O)c1c(C)n(C)c2ccc(OCC(O)CNCCc3ccccc3)cc12 (stereo unspecified)	.	.	.	.	9.7	.
CCn1c(=S)sc2c(=O)n(CC(=O)NCCCc3ccccc3)c(C)nc21	.	.	12	.	.	.
CCn1c2ccccc2c2nnc(SCC(=O)N3CC(C)OC(C)C3)nc21 (stereo unspecified)	.	.	.	/	8.3	.
CC(C)CC#Cc1cnc2c(c1)C(=O)N([C@H](C)CO)C[C@@H](C)[C@@H](CN(C)Cc1ccccn1)O2	.	/	/	.	/	/
C[n+]1ccccc1/C=C/c1cc(Br)ccc1O	.	.	16	.	.	.
O=C1c2cccc3c(N4CCCCC4)ccc(c23)C(=O)N1c1ccccn1	.	.	5.8	/	.	.
COc1cc(NC(=O)C(=O)NCCN2CCNCC2)c(OC)cc1Cl	/	.	.	.	10	.
O=C(C[C@@H]1C=C[C@H](NC(=O)C2CC2)[C@H](CO)O1)Nc1ccccc1	.	/	/	.	/	/
CO[C@H]1CN(C)C(=O)c2cc(NC(=O)c3ccc(F)cc3)ccc2OC[C@@H](C)N(Cc2cocn2)C[C@@H]1C	.	/	/	/	/	/
CCCCCC(=O)N(O)C1CC(=O)N(c2ccccc2)C1=O (stereo unspecified)	/	.	.	/	8.1	.
C[C@@H]1CN([C@@H](C)CO)C(=O)c2cccc(NS(=O)(=O)c3ccc(F)cc3)c2O[C@H]1CN(C)S(=O)(=O)c1ccccc1	.	/	/	46	/	/
CCOC(=O)C(C)Sc1nnc2c3ccccc3n(C)c2n1 (stereo unspecified)	.	.	.	.	8.8	.
COc1cccc(-c2ccc3c(c2)[C@H]2[C@H](CCN2C(=O)c2cccc(F)c2)[C@@H](CO)N3)c1	.	/	/	.	/	/
C[C@@H]1CCCCO[C@@H](CN(C)S(=O)(=O)c2cccs2)[C@@H](C)CN([C@@H](C)CO)C(=O)c2cc(NC(=O)Nc3ccc(C(F)(F)F)cc3)ccc2O1	.	/	/	.	/	/
Cc1ccc(S(=O)(=O)N[C@H]2C=C[C@H](CC(=O)NCCCN(C)C)O[C@H]2CO)cc1	.	/	/	.	/	/
COC(=O)c1cn(C[C@H](Cc2ccccc2)NC(=O)Nc2ccccc2)nn1	.	/	/	.	/	/
COc1cccc(C(=O)NC2CC3CCCC(C2)N3CC(=O)Nc2ccccc2)c1 (stereo unspecified)	.	.	28	/	.	.

Screening results as filed in PubChem.
